# How the values were obtained:
# [1] = Metabolic stability in pooled human liver microsomes assessed as substrate remaining in presence of NADPH incubated for 30 mins by LC-MS analysis; format: ADME, Microsome; conditions: read-out: Stabilty
# Summary of the method: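 Microsomes from male CD-1 mouse or pooled human, 1 mg/mL protein in 0.05 M phosphate buffer pH 7.4. Compound at final 0.1 μM with DMSO cosolvent. Incubated at 37 °C with 1 mM NADPH, or with buffer in place of NADPH. Sampled at 0 and 30 min and quenched with acetonitrile. LC−MS measurement; substrate remaining at 30 min normalized to time zero.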
# Staphylococcus aureus = test: Antibacterial activity against methicillin resistant Staphylococcus aureus assessed as bacterial growth inhibition after 18 hrs by broth microdilution method; format: functional
# Vero = test: Cytotoxicity against african green monkey Vero cells after 48 hrs by MTT assay; format: cell-based; conditions: Chlorocebus sabaeus
# Summary of the method: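 Vero cells grown in RPMI1640 with 10% FBS at 37 °C, 5% CO2. Cells diluted to 4 × 10⁵ cells/mL. Compounds given as three-fold serial dilutions, final 64−0.26 μg/mL, for 48 h at 37 °C. Monolayers washed with warm HBSS, then MTT added for 4 h. Absorbance read at 492 nm.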
# [2] = Inhibition of mitochondrial protein synthesis in […] H9C2 cells after 5 days by ELISA; format: functional, cell-based; conditions: Rattus norvegicus, H9c2, 120 h
# Summary of the method: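 H9C2 cells in DMEM with 10% FBS, glutamine and NEAA, seeded at 1500 cells/well. After 18 h, compounds added at final 200 to 0.03 μM in nine 3-fold steps, then 5 days at 37 °C, 5% CO2. Negative control 0.5% DMSO. Mitochondrial protein synthesis read by MitoBiogenesis In-Cell ELISA; IC50 fitted.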
# [3] = molecular target: T1, Amine oxidase [flavin-containing] B (Homo sapiens, UniProt P27338); test: Inhibition of MAO-B (unknown origin) using kynuramine as substrate preincubated for 5 mins with substrate followed by enzyme addition and measured after 15 mins by LC-MS/MS analysis
# T1 sequence (P27338 whole entry): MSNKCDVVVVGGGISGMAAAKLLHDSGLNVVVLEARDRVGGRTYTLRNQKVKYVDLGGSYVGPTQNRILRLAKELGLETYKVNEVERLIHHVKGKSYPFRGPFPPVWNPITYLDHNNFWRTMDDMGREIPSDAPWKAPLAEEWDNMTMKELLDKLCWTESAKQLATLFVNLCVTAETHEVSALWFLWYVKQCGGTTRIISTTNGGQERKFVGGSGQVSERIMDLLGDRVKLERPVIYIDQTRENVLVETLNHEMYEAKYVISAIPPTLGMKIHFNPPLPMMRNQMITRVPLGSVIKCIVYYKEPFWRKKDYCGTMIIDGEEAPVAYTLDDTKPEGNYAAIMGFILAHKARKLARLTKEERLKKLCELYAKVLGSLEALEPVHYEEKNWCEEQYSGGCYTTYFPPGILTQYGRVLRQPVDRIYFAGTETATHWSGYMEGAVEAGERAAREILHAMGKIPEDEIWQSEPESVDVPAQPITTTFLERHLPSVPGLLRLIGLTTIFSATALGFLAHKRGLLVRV
# Summary of the method: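 Recombinant MAO-A (0.01 mg/mL working solution) or MAO-B (0.04 mg/mL working solution) in phosphate buffer. Kynuramine 40 μM working solution. Compound or DMSO preincubated with substrate for 5 min at 37 °C; enzyme then added and incubated 15 min at 37 °C. Reaction quenched. Product 4-hydroxyquinoline (printed as 4-hydroxyquinolinol) measured by LC−MS/MS. Six concentrations in 4-fold dilutions; IC50 from % inhibition versus vehicle.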
# [4] = Cmax in BALB/c mouse at 1 mg/kg, iv measured upto 24 hrs by LC-MS/MS analysis; format: ADME, organism-based; design: route intravenous, dose 1 mg/kg, time <=24; conditions: in vivo
# Summary of the method: (§1)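 Female BALB/c mice, 16−21 g, three per route. Oral dosing at 10 mg/kg as a 5 mg/mL suspension in 0.5% carboxymethyl cellulose. IV dosing at 1 mg/kg as a 1 mg/mL solution in 10% DMSO/50% PEG400/40% water. Blood sampled 15 min to 24 h after oral dosing and 5 min to 24 h after iv. LC/MS/MS quantification in ESI positive mode. Noncompartmental analysis; F = (AUCpo×dose_iv)/(AUCiv×dose_po)×100%.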
# [5] = AUC (0 to t) in BALB/c mouse at 1 mg/kg, iv measured upto 24 hrs by LC-MS/MS analysis; format: ADME, organism-based; design: route intravenous, dose 1 mg/kg, time <=24; conditions: in vivo; summary of the method: as §1
# [6] = AUC (0 to t) in BALB/c mouse at 10 mg/kg, po measured upto 24 hrs by LC-MS/MS analysis; format: ADME, organism-based; design: route oral, dose 10 mg/kg, time <=24; conditions: in vivo; summary of the method: as §1
# [7] = AUC (0 to infinity) in BALB/c mouse at 1 mg/kg, iv measured upto 24 hrs by LC-MS/MS analysis; format: ADME, organism-based; design: route intravenous, dose 1 mg/kg, time <=24; conditions: in vivo; summary of the method: as §1
# [8] = Clearance in BALB/c mouse at 1 mg/kg, iv measured upto 24 hrs by LC-MS/MS analysis; format: ADME, organism-based; conditions: in vivo; summary of the method: as §1
# [9] = Oral bioavailability in BALB/c mouse at 10 mg/kg measured upto 24 hrs by LC-MS/MS analysis; format: ADME, organism-based; conditions: in vivo; summary of the method: as §1
compound,measurement,setting,value
CC(=O)NC[C@@H]1OC(=O)N2Cc3cc(-c4ccc(C#N)nc4)c(F)cc3O[C@@H]12,remaining at 0.5 h,[1],118%
same,MIC,Staphylococcus aureus,0.25 µg/mL
same,IC50,Vero,> 64 µg/mL
same,IC50,[2],1.63 µM
same,IC50,[3],6.07 µM
same,Cmax,[4],1790 ng/mL
same,AUC(0-t) at 24 h,[5],6080 ng·h/mL
same,AUC(0-t) at 24 h,[6],77600 ng·h/mL
same,AUC(0-inf),[7],6160 ng·h/mL
same,clearance,[8],2.71 mL/min/kg
same,bioavailability,[9],128%
